The array DNA melting data of Ke et al. (doi:10.1101/2024.01.08.574731)

Assays:
[1] = folding enthalpy; higher = less favourable; fluorescence melt of hairpins on a sequencing array, two-state fit; conditions: sodium 0.088 M
Method in brief: (§1)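 Bootstrapped two-state fits yielded melting temperature and folding enthalpy for library hairpins. Cy3 fluorescence, with annealed Cy3 and quencher oligos, was imaged on a sequenced MiSeq flow cell in 50 mM Na-HEPES pH 8.0, 25 mM NaCl in 2.5 °C steps up to 60 °C, and normalised to pre-quench Cy3 and to control constructs. Four replicates were combined by inverse variance, and fitted temperatures were raised by 9.35 °C to match UV melts.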

[2] = melting temperature; fluorescence melt of hairpins on a sequencing array, two-state fit, raised by 9.35 °C to match UV melts; conditions: sodium 0.088 M
Method in brief: as §1

GCAATGGGAAACCATTGC (((((((....)))))))
folding enthalpy [1]: -39.2 kcal/mol
Tm [2]: 66.2 °C

GCAATTACGAAAGTATGC (((..(((....))))))
folding enthalpy [1]: -20.3 kcal/mol
Tm [2]: 31.1 °C

GCAATTCCGAAAGGATGC (((..(((....))))))
folding enthalpy [1]: -21.5 kcal/mol
Tm [2]: 38 °C

GCAATTCGAAAGAAGTGC (((.(((....))).)))
folding enthalpy [1]: -34.6 kcal/mol
Tm [2]: 52.4 °C

GCACAAGGAAACCTGTGC (((((.(....).)))))
folding enthalpy [1]: -34 kcal/mol
Tm [2]: 50.5 °C

GCACAAGGAAACTTGTAC (.(((((....))))).)
folding enthalpy [1]: -20.6 kcal/mol
Tm [2]: 32.9 °C

GCACAATCGAAAGATTGC (((..(((....))))))
folding enthalpy [1]: -10.3 kcal/mol
Tm [2]: 34.5 °C

GCACACACGAAAGTGTGC (((..(((....))))))
folding enthalpy [1]: -11.6 kcal/mol
Tm [2]: 57.7 °C

GCACACGAAAGTGACTGC ((((((....)))..)))
folding enthalpy [1]: -17.9 kcal/mol
Tm [2]: 37.6 °C

GCACACGAAAGTGGCTGC ((((((....)))..)))
folding enthalpy [1]: -20.7 kcal/mol
Tm [2]: 54.3 °C

GCACACGAAAGTGGTTGC ((((((....)))..)))
folding enthalpy [1]: -15.5 kcal/mol
Tm [2]: 45.9 °C

GCACACGAAAGTGTCTGC ((((((....)))..)))
folding enthalpy [1]: -15.3 kcal/mol
Tm [2]: 42 °C

GCACACTCGAAAGAGTGC (((..(((....))))))
folding enthalpy [1]: -9.86 kcal/mol
Tm [2]: 38 °C

GCACAGAAATGTGC (((((....)))))
folding enthalpy [1]: -33.9 kcal/mol
Tm [2]: 57.2 °C

GCACAGACGAAAGTCTGC (((..(((....))))))
folding enthalpy [1]: -8.42 kcal/mol
Tm [2]: 34.5 °C

GCACAGCCGAAAGGCTGC (((..(((....))))))
folding enthalpy [1]: -6.1 kcal/mol
Tm [2]: 39.9 °C

GCACAGCGAAAGCAATGC (((..((....))..)))
folding enthalpy [1]: -10.9 kcal/mol
Tm [2]: 37.3 °C

GCACAGCGAAAGCATTGC (((..((....))..)))
folding enthalpy [1]: -14.4 kcal/mol
Tm [2]: 38.2 °C

GCACAGCGAAAGCCGCGC ((.(.((....)).).))
folding enthalpy [1]: -20.3 kcal/mol
Tm [2]: 46.5 °C

GCACAGCGAAAGCGCTGC (((..((....))..)))
folding enthalpy [1]: -14.8 kcal/mol
Tm [2]: 49.2 °C

GCACAGCGAAAGCTATGC (((.(((....))).)))
folding enthalpy [1]: -40.8 kcal/mol
Tm [2]: 49.5 °C

GCACAGCGAAAGCTTAGC ((..(((....)))..))
folding enthalpy [1]: -10.9 kcal/mol
Tm [2]: 31.8 °C

GCACAGCGAAAGCTTGC (((.(((....))))))
folding enthalpy [1]: -20.1 kcal/mol
Tm [2]: 51.5 °C

GCACAGCGAAAGCTTGGC ((..(((....)))..))
folding enthalpy [1]: -15.4 kcal/mol
Tm [2]: 47.5 °C

GCACAGGCGAAAGCCTGC (((..(((....))))))
folding enthalpy [1]: -6.09 kcal/mol
Tm [2]: 42.6 °C

GCACAGGGAAACCTGCGC ((.((((....)))).))
folding enthalpy [1]: -44.3 kcal/mol
Tm [2]: 51.8 °C

GCACAGGGAAACTTGTGC (((((.(....).)))))
folding enthalpy [1]: -34.7 kcal/mol
Tm [2]: 52.1 °C

GCACATCGAAAGATATGC (((.(((....))).)))
folding enthalpy [1]: -30.2 kcal/mol
Tm [2]: 42.9 °C

GCACATCGAAAGATTGC (((.(((....))))))
folding enthalpy [1]: -27.9 kcal/mol
Tm [2]: 46 °C

GCACATGAAAATGTGC ((((((....))))))
folding enthalpy [1]: -39.8 kcal/mol
Tm [2]: 62.4 °C

GCACATGGAAACACGTGC ((((.((....)).))))
folding enthalpy [1]: -41 kcal/mol
Tm [2]: 46.7 °C

GCACCAACGAAAGTTTGC (((..(((....))))))
folding enthalpy [1]: -13.5 kcal/mol
Tm [2]: 27.9 °C

GCACCACGAAAGTGCTGC (((.(((....))).)))
folding enthalpy [1]: -25.2 kcal/mol
Tm [2]: 50.5 °C

GCACCAGGAAACCAGTGC ((((..(....)..))))
folding enthalpy [1]: -30.5 kcal/mol
Tm [2]: 39 °C

GCACCCGAAAGGGCGTGC ((((((....)))..)))
folding enthalpy [1]: -29.6 kcal/mol
Tm [2]: 51.2 °C

GCACCCGAAAGGGGCTGC ((((((....)))..)))
folding enthalpy [1]: -17.9 kcal/mol
Tm [2]: 65.3 °C

GCACCCGAAAGGGGGTGC ((((((....)))..)))
folding enthalpy [1]: -21 kcal/mol
Tm [2]: 66.8 °C

GCACCCGAAAGGGTATGC ((((((....)))..)))
folding enthalpy [1]: -13.9 kcal/mol
Tm [2]: 48.3 °C

GCACCCGAAAGGGTCTGC ((((((....)))..)))
folding enthalpy [1]: -13.3 kcal/mol
Tm [2]: 49.1 °C

GCACCCGAAAGGGTTGC ((((((....))).)))
folding enthalpy [1]: -22.5 kcal/mol
Tm [2]: 63.3 °C

GCACCCGGAAACGAGTGC ((((.((....)).))))
folding enthalpy [1]: -48.8 kcal/mol
Tm [2]: 51.6 °C

GCACCGCGAAAGCATTGC (((..((....))..)))
folding enthalpy [1]: -10.3 kcal/mol
Tm [2]: 33.4 °C

GCACCGCGAAAGCCGAGC ((.(.((....)).).))
folding enthalpy [1]: -12.9 kcal/mol
Tm [2]: 39 °C

GCACCGCGAAAGCCGTGC ((((.((....)).))))
folding enthalpy [1]: -31.1 kcal/mol
Tm [2]: 62.2 °C

GCACCGCGAAAGCGCGGC ((..(((....)))..))
folding enthalpy [1]: -11 kcal/mol
Tm [2]: 45 °C

GCACCGCGAAAGCTGGGC ((.(.((....)).).))
folding enthalpy [1]: -19.1 kcal/mol
Tm [2]: 57.5 °C

GCACCGCGAAAGCTTTGC (((..((....))..)))
folding enthalpy [1]: -12 kcal/mol
Tm [2]: 36.2 °C

GCACCGGGAAACCAGCGC ((.(.((....)).).))
folding enthalpy [1]: -20.7 kcal/mol
Tm [2]: 37.4 °C

GCACCTACGAAAGTATGC (((..(((....))))))
folding enthalpy [1]: -13.5 kcal/mol
Tm [2]: 27.3 °C

GCACCTCGAAAGAGTTGC (((.(((....))).)))
folding enthalpy [1]: -28.1 kcal/mol
Tm [2]: 48.6 °C

GCACCTGGAAACGGGTGC (((((.(....).)))))
folding enthalpy [1]: -48 kcal/mol
Tm [2]: 60.9 °C

GCACGAACGAAAGTTTGC (((..(((....))))))
folding enthalpy [1]: -17.1 kcal/mol
Tm [2]: 33.5 °C

GCACGACGAAAGTCCTGC (((.(((....))).)))
folding enthalpy [1]: -26.8 kcal/mol
Tm [2]: 45.6 °C

GCACGAGGAAACCCGTGC (((((.(....).)))))
folding enthalpy [1]: -45.2 kcal/mol
Tm [2]: 58.2 °C

GCACGAGGAAACTCACGC ((..(((....)))..))
folding enthalpy [1]: -22.7 kcal/mol
Tm [2]: 31.7 °C

GCACGAGGAAACTCGCGC ((.((((....)))).))
folding enthalpy [1]: -43.5 kcal/mol
Tm [2]: 54.5 °C

GCACGCCGAAAGGCATGC (((.(((....))).)))
folding enthalpy [1]: -28 kcal/mol
Tm [2]: 60.5 °C

GCACGCCGAAAGGCCTGC (((.(((....))).)))
folding enthalpy [1]: -23.2 kcal/mol
Tm [2]: 48.8 °C

GCACGCGAAAGCGCCTGC ((((((....)))..)))
folding enthalpy [1]: -9.69 kcal/mol
Tm [2]: 37.1 °C

GCACGCGAAAGCGCTGC ((((((....))).)))
folding enthalpy [1]: -18.4 kcal/mol
Tm [2]: 62.4 °C

GCACGCGGAAACACGCGC ((.((.(....).)).))
folding enthalpy [1]: -11.2 kcal/mol
Tm [2]: 40.1 °C

GCACGCGGAAACGCACGC ((..(((....)))..))
folding enthalpy [1]: -18.1 kcal/mol
Tm [2]: 47.2 °C

GCACGGCGAAAGCGGAGC ((.(.((....)).).))
folding enthalpy [1]: -17.7 kcal/mol
Tm [2]: 44.7 °C

GCACGGCGAAAGCTCTGC (((..((....))..)))
folding enthalpy [1]: -21.1 kcal/mol
Tm [2]: 37.4 °C

GCACGGCGAAAGCTGCGC ((.(.((....)).).))
folding enthalpy [1]: -20.8 kcal/mol
Tm [2]: 61 °C

GCACGGCGAAAGCTTTGC (((..((....))..)))
folding enthalpy [1]: -22.6 kcal/mol
Tm [2]: 38.3 °C

GCACGGGGAAACCTGTGC ((((.((....)).))))
folding enthalpy [1]: -37.7 kcal/mol
Tm [2]: 58.6 °C

GCACGTACGAAAGTATGC (((..(((....))))))
folding enthalpy [1]: -16 kcal/mol
Tm [2]: 31.3 °C

GCACGTCCGAAAGGATGC (((..(((....))))))
folding enthalpy [1]: -11.9 kcal/mol
Tm [2]: 36.8 °C

GCACGTCGAAAGACCTGC (((.(((....))).)))
folding enthalpy [1]: -28.1 kcal/mol
Tm [2]: 45.2 °C

GCACGTGGAAACGTGTGC ((((..(....)..))))
folding enthalpy [1]: -24.8 kcal/mol
Tm [2]: 58.5 °C

GCACTACCGAAAGGTTGC (((..(((....))))))
folding enthalpy [1]: -15.9 kcal/mol
Tm [2]: 39.6 °C

GCACTAGGAAACTAGTGC (((((((....)))))))
folding enthalpy [1]: -36.2 kcal/mol
Tm [2]: 62.8 °C

GCACTCCGAAAGGATGC (((.(((....))))))
folding enthalpy [1]: -29.4 kcal/mol
Tm [2]: 51.7 °C

GCACTCGGAAACGAACGC ((..(((....)))..))
folding enthalpy [1]: -13.9 kcal/mol
Tm [2]: 27.8 °C

GCACTCGGAAACGAATGC (((.(((....))).)))
folding enthalpy [1]: -33.5 kcal/mol
Tm [2]: 45.1 °C

GCACTCGGAAACGAGTAC (.(((((....))))).)
folding enthalpy [1]: -13.6 kcal/mol
Tm [2]: 44.1 °C

GCACTGAAAAGTGC (((((....)))))
folding enthalpy [1]: -35.1 kcal/mol
Tm [2]: 61 °C

GCACTGCGAAAGCAATGC (((.(((....))).)))
folding enthalpy [1]: -40.9 kcal/mol
Tm [2]: 51.5 °C

GCACTGCGAAAGCACCGC ((..(((....)))..))
folding enthalpy [1]: -9.03 kcal/mol
Tm [2]: 29.5 °C

GCACTGCGAAAGCATCGC ((..(((....)))..))
folding enthalpy [1]: -12.8 kcal/mol
Tm [2]: 39.5 °C

GCACTGCGAAAGCATTGC (((.(((....))).)))
folding enthalpy [1]: -42.6 kcal/mol
Tm [2]: 52.5 °C

GCACTGCGAAAGCCGAGC ((.(.((....)).).))
folding enthalpy [1]: -20.2 kcal/mol
Tm [2]: 38.8 °C

GCACTGCGAAAGCCGGGC ((.(.((....)).).))
folding enthalpy [1]: -22.7 kcal/mol
Tm [2]: 57.1 °C

GCACTGCGAAAGCGGAGC ((.(.((....)).).))
folding enthalpy [1]: -19.8 kcal/mol
Tm [2]: 49.9 °C

GCACTGCGAAAGCGGGGC ((.(.((....)).).))
folding enthalpy [1]: -33.5 kcal/mol
Tm [2]: 67.2 °C

GCACTGCGAAAGCTATGC (((..((....))..)))
folding enthalpy [1]: -16.7 kcal/mol
Tm [2]: 40.3 °C

GCACTGCGAAAGCTCTGC (((..((....))..)))
folding enthalpy [1]: -17.4 kcal/mol
Tm [2]: 35.8 °C

GCACTGCGAAAGCTTTGC (((..((....))..)))
folding enthalpy [1]: -24.5 kcal/mol
Tm [2]: 42.9 °C

GCACTGGGAAACCAGCGC ((.((((....)))).))
folding enthalpy [1]: -40.7 kcal/mol
Tm [2]: 51.9 °C

GCACTTCCGAAAGGATGC (((..(((....))))))
folding enthalpy [1]: -17.7 kcal/mol
Tm [2]: 37.9 °C
